Test results published in ChEMBL document CHEMBL1155202, “Synthesis and anticancer activity of novel 3,4-diarylthiazol-2(3H)-ones (imines)” (Bioorg Med Chem Lett, 2009).

Tests used:
Bel-7402 = experiment: Anticancer activity against human Bel7402 cells after 72 hrs; format: functional, cell-based; details: Bel-7402, 72 h
In short: (§1)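 Solid human tumour lines (liver Bel-7402, HepG2, SMMC-7721; breast MCF-7; pancreatic SW-1990; colon HCT116) were exposed to compounds. IC50 was taken as the concentration inhibiting 50% of cell proliferation. CA-4 served as positive control.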

HepG2 [1] = experiment: Anticancer activity against human HepG2 cells after 72 hrs; format: functional, cell-based; details: HepG2, 72 h; in short: as §1
SMMC-7721 = experiment: Anticancer activity against human SMMC7721 cells after 72 hrs; format: functional, cell-based; details: SMMC-7721, 72 h; in short: as §1
MCF7 = experiment: Anticancer activity against human MCF7 cells after 72 hrs; format: functional, cell-based; details: MCF7, 72 h; in short: as §1
SW1990 = experiment: Anticancer activity against human SW1990 cells after 72 hrs; format: functional, cell-based; details: SW1990, 72 h; in short: as §1
HCT-116 = experiment: Anticancer activity against human HCT116 cells after 72 hrs; format: functional, cell-based; details: HCT-116, 72 h; in short: as §1
CCRF-CEM = experiment: Anticancer activity against human CCRF-CEM cells after 72 hrs; format: functional, cell-based
In short: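 CEM human leukemia cells were exposed to compounds. IC50 was defined as the concentration required to inhibit 50% of cell proliferation.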

HepG2 [2] = experiment: Cell cycle arrest in human HepG2 cells assessed as increase in G2/M phase cells after 20 hrs by flow cytometry using propidium iodide staining; format: functional, cell-based; details: for EC50: HepG2, 20 h
In short: (§2)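 HepG2 cells were left untreated or treated with compounds across a dose range for 20 h at 37 °C. CA-4 served as positive control. Cell-cycle phase distribution (G1, S, G2/M fractions) was then analysed by flow cytometry.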

HepG2 [3] = experiment: Cell cycle arrest in human HepG2 cells assessed as decrease in S phase cells after 20 hrs by flow cytometry using propidium iodide staining; format: functional, cell-based; in short: as §2
HepG2 [4] = experiment: Cell cycle arrest in human HepG2 cells assessed as decrease in G1 phase cells after 20 hrs by flow cytometry using propidium iodide staining; format: functional, cell-based; in short: as §2
HepG2 [5] = experiment: Ratio of Compound EC50 to Combrestatin A4 EC50 for cell cycle arrest in human HepG2 cells assessed as increase in G2/M phase cells after 20 hrs by flow cytometry using propidium iodide staining; format: functional

COc1ccc(-c2c(Cl)sc(=O)n2-c2cc(OC)c(OC)c(OC)c2)cc1N gave an IC50 (Bel-7402) of 23.4 µM, an IC50 (HepG2 [1]) of 96 µM and an IC50 (SMMC-7721) of 118 µM. The IC50 (MCF7) was 52.5 µM, the IC50 (SW1990) was 56.7 µM and the IC50 (HCT-116) was 85.1 µM. The IC50 (CCRF-CEM) was 0.12 µM and the EC50 (HepG2 [2]) was > 250 µM.
In the case of COc1ccc(-c2csc(=O)n2-c2cc(OC)c(OC)c(OC)c2)cc1N, the IC50 (Bel-7402) is reported as 3.3 µM, the IC50 (HepG2 [1]) is reported as 4.5 µM and the IC50 (SMMC-7721) is reported as 7.4 µM. The IC50 (MCF7) was 4.4 µM, the IC50 (SW1990) was 20.3 µM and the IC50 (HCT-116) was 3.4 µM. The IC50 (CCRF-CEM) was 0.24 µM, the Activity (HepG2 [2]) was “Dose-dependent effect” and the EC50 (HepG2 [2]) was 3.89 µM. For the same compound, the Activity (HepG2 [3]) was “Dose-dependent effect”, the Activity (HepG2 [4]) was “Dose-dependent effect” and the “Ratio EC50” value (HepG2 [5]) was 130.
COc1ccc(/C=C\c2cc(OC)c(OC)c(OC)c2)cc1O [COMBRETASTATIN A4] showed an IC50 (Bel-7402) of 1.72 µM, an IC50 (HepG2 [1]) of 0.006 µM and an IC50 (SMMC-7721) of 0.29 µM. For the same compound, the IC50 (MCF7) was 0.03 µM, the IC50 (SW1990) was 0.25 µM and the IC50 (HCT-116) was 0.006 µM. For the same compound, the IC50 (CCRF-CEM) was 0.002 µM and the EC50 (HepG2 [2]) was < 0.03 µM.
Work on COc1ccc(-c2csc(=N)n2-c2cc(OC)c(OC)c(OC)c2)cc1 yielded an IC50 (CCRF-CEM) of 1.5 µM.
With COc1ccc(-n2c(-c3cc(OC)c(OC)c(OC)c3)c(Cl)sc2=O)cc1 the IC50 (CCRF-CEM) was 13.8 µM.
COc1ccc(-n2c(-c3cc(OC)c(OC)c(OC)c3)csc2=O)cc1N gave an IC50 (CCRF-CEM) of 10.1 µM.
In the case of COc1ccc(-n2c(-c3cc(OC)c(OC)c(OC)c3)c(Cl)sc2=O)cc1[N+](=O)[O-], the IC50 (CCRF-CEM) is reported as > 20 µM.
In the case of COc1ccc(-n2c(-c3cc(OC)c(OC)c(OC)c3)csc2=O)cc1[N+](=O)[O-], the IC50 (CCRF-CEM) is reported as 2.7 µM.
COc1ccc(-c2c(Cl)sc(=O)n2-c2cc(OC)c(OC)c(OC)c2)cc1[N+](=O)[O-] gave an IC50 (CCRF-CEM) of 7.5 µM.
In the case of COc1ccc(-n2c(-c3cc(OC)c(OC)c(OC)c3)csc2=N)cc1, the IC50 (CCRF-CEM) is reported as 13.2 µM.
COc1ccc(-n2c(-c3cc(OC)c(OC)c(OC)c3)csc2=O)cc1 was tested, and the IC50 (CCRF-CEM) was 14.9 µM.
Work on COc1ccc(-c2csc(=O)n2-c2cc(OC)c(OC)c(OC)c2)cc1 yielded an IC50 (CCRF-CEM) of 1.8 µM.
For COc1ccc(-n2c(-c3cc(OC)c(OC)c(OC)c3)c(Cl)sc2=O)cc1N, the IC50 (CCRF-CEM) was 16.2 µM.
Work on COc1ccc(-c2csc(=O)n2-c2cc(OC)c(OC)c(OC)c2)cc1[N+](=O)[O-] yielded an IC50 (CCRF-CEM) of 8.2 µM.
With COc1ccc(-c2csc(=N)n2-c2ccc(OC)cc2)cc1 the IC50 (CCRF-CEM) was > 20 µM.
For COc1ccc(-c2c(Cl)sc(=O)n2-c2cc(OC)c(OC)c(OC)c2)cc1, the IC50 (CCRF-CEM) was > 20 µM.
